Test results: ChEMBL document CHEMBL1128448, “Synthesis and antifungal activity of new azole derivatives containing an N-acylmorpholine ring” (1995)
Values after ≈ are worked out from the molar mass of the structure shown.

How the values were obtained:
[1] = tested on: Candida tropicalis; test: Evaluation of In vitro antifungal activity against Candida tropicalis 50 by broth macro dilution method; type: functional
How it was run: (§1)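 Yeast MIC and MFC by broth macrodilution per NCCLS M27-P in RPMI-1640 buffered with 0.165 M MOPS. Fluconazole in sterile water, other drugs in DMSO. C. parapsilosis ATCC 22019 is the reference strain in each run. MIC is the lowest concentration with turbidity ≤ the 80% inhibition standard. For MFC, 0.04 mL from clear tubes is plated on Sabouraud agar; MFC is the lowest concentration giving ≤1 colony.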

[2] = tested on: Candida tropicalis; test: In vitro evaluation of minimum inhibitory concentration against Candida tropicalis 2.11; type: functional; details: Candida tropicalis; read-out: MIC
How it was run: (§2)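 Stocks are 800 μg/mL in 50% ethanol. Each plate gets 10 μL of inoculum at 10^5 cfu/mL. Incubation at 25 °C, 48 h for yeasts and 120 h for dermatophytes and molds. Organisms are ATCC strains or clinical isolates.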

[3] = tested on: Cryptococcus neoformans; test: Evaluation of In vitro antifungal activity against Cryptococcus neoformans 74 by broth macro dilution method; type: functional; how it was run: as §1
[4] = tested on: Cryptococcus neoformans; test: Evaluation of In vitro antifungal activity against Cryptococcus neoformans 87 by broth macro dilution method; type: functional; how it was run: as §1
[5] = tested on: Mus sp.; test: In vivo evaluation of % survival rate after peroral administration on 3rd day at dose 0.5 mg/kg; type: functional; details: route oral
[6] = tested on: Mus sp.; test: In vivo evaluation of % survival rate after peroral administration on 3rd day at dose 1 mg/kg; type: functional; details: Mus sp., po
[7] = tested on: Mus sp.; test: In vivo evaluation of % survival rate after peroral administration on 5th day at dose 0.5 mg/kg; type: functional; details: route oral
[8] = tested on: Mus sp.; test: In vivo evaluation of % survival rate after peroral administration on 5th day at dose 1 mg/kg; type: functional; details: Mus sp., po
[9] = tested on: Mus musculus; test: In vivo evaluation of % survival rate after peroral administration on 7th day at dose 0.5 mg/kg; type: functional; details: route oral
[10] = tested on: Mus sp.; test: In vivo evaluation of % survival rate after peroral administration on 7th day at dose 1 mg/kg; type: functional; details: Mus sp., po
[11] = tested on: Mus sp.; test: In vivo evaluation of % survival rate after peroral administration on 9th day at dose 0.5 mg/kg; type: functional; details: Mus sp., po
[12] = tested on: Mus sp.; test: In vivo evaluation of % survival rate after peroral administration on 9th day at dose 1 mg/kg; type: functional; details: route oral, 1 mg/kg
[13] = tested on: Microsporum canis; test: In vitro evaluation of minimum inhibitory concentration against Microsporum canis 47; type: functional; how it was run: as §2
[14] = tested on: Nannizzia gypsea; test: In vitro evaluation of minimum inhibitory concentration against Microsporum gypseum 22; type: functional; how it was run: as §2
[15] = tested on: Rattus norvegicus; test: In vivo evaluation of antifungal activity against vaginal candidosis in rat at dose 0.1 mg/kg on 10th day; type: functional
How it was run: (§3)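 Groups of 10 female Wistar rats given estradiol 25 mg/kg sc on day -5, then vaginally inoculated with C. albicans on day 0. Infection is confirmed by culture of day-3 swabs. Compound is dosed orally once daily on days 3–5; controls get vehicle. Cure is scored by culture of vaginal swabs taken on days 10 and 15.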

[16] = tested on: Rattus norvegicus; test: In vivo evaluation of antifungal activity against vaginal candidosis in rat at dose 0.1 mg/kg on 15th day; type: functional; how it was run: as §3
[17] = tested on: Rattus norvegicus; test: In vivo evaluation of antifungal activity against vaginal candidosis in rat at dose 0.25 mg/kg on 10th day; type: functional
How it was run: (§4)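 Groups of 10 female Wistar rats given estradiol 25 mg/kg sc on day -5, infected intravaginally with C. albicans by sterile swab on day 0; infection confirmed on day 3 by swab culture (TSB, then Sabouraud agar). Oral dosing once daily on days 3, 4, 5; vehicle controls. Vaginal swabs cultured on days 10 and 15; read-out % cured (culture-negative).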

[18] = tested on: Nakaseomyces glabratus; test: Evaluation of In vitro antifungal activity against Torulopsis glabrata 78 by broth macro dilution method; type: functional; how it was run: as §1
[19] = tested on: Nakaseomyces glabratus; test: In vitro evaluation of minimum inhibitory concentration against Torulopsis glabrata 78; type: functional; how it was run: as §2
[20] = tested on: Trichophyton benhamiae; test: In vitro evaluation of minimum inhibitory concentration against Trichophyton mentagrophytes 23; type: functional, Arthroderma benhamiae; details: Trichophyton benhamiae; read-out: MIC; how it was run: as §2
[21] = tested on: Trichophyton rubrum; test: In vitro evaluation of minimum inhibitory concentration against Trichophyton rubrum 90; type: functional; how it was run: as §2
[22] = tested on: Rhodotorula mucilaginosa; test: In vitro evaluation of minimum inhibitory concentration against Rhodotorula rubra 16; type: functional; details: Rhodotorula mucilaginosa; read-out: MIC; how it was run: as §2
[23] = tested on: Kluyveromyces marxianus; test: In vitro evaluation of minimum inhibitory concentration against Candida pseudotropicalis 13; type: functional; details: Kluyveromyces marxianus; read-out: MIC; how it was run: as §2
[24] = tested on: Pichia kudriavzevii; test: Evaluation of In vitro antifungal activity against Candida krusei C64 by broth macro dilution method; type: functional; how it was run: as §1
[25] = tested on: Candida parapsilosis; test: Evaluation of In vitro antifungal activity against Candida parapsilosis 2.07 by broth macro dilution method; type: functional; details: Lodderomyces parapsilosis; how it was run: as §1
[26] = tested on: Candida parapsilosis; test: Evaluation of In vitro antifungal activity against Candida parapsilosis ATCC 141095 by broth macro dilution method; type: functional; details: Lodderomyces parapsilosis; how it was run: as §1
[27] = tested on: Aspergillus flavus; test: In vitro evaluation of minimum inhibitory concentration against Aspergillus flavus 19; type: functional; details: Aspergillus flavus; read-out: MIC; how it was run: as §2
[28] = tested on: Candida albicans; test: Evaluation of In vitro antifungal activity against Candida albicans C56 by broth macro dilution method; type: functional; how it was run: as §1
[29] = tested on: Rattus norvegicus; test: In vivo evaluation of antifungal activity against vaginal candidosis in rat at dose 0.25 mg/kg on 15th day; type: functional; how it was run: as §4
[30] = tested on: Candida albicans; test: Evaluation of In vitro antifungal activity against Candida albicans 60 by broth macro dilution method

Structure (SMILES): C[C@@H](NC(=O)c1ccc(C(F)(F)F)cc1)[C@](O)(Cn1cncn1)c1ccc(F)cc1F
- MIC [1]: 1 µg/mL (≈ 2.27 µM)
- MIC [2]: 80 µg/mL (≈ 182 µM)
- MFC [3]: > 64 µg/mL
- MIC [3]: < 0.031 µg/mL
- MFC [4]: > 64 µg/mL
- MIC [4]: 0.5 µg/mL (≈ 1.14 µM)
- survival at 0.5 mg/kg [5]: 100%
- survival at 1 mg/kg [6]: 100%
- survival at 0.5 mg/kg [7]: 100%
- survival at 1 mg/kg [8]: 100%
- survival at 0.5 mg/kg [9]: 95%
- survival at 1 mg/kg [10]: 100%
- survival at 0.5 mg/kg [11]: 70%
- Survival [12]: 100%
- MIC [13]: 20 µg/mL (≈ 45.4 µM)
- MIC [14]: 10 µg/mL (≈ 22.7 µM)
- Cure rate [15]: 0%
- Cure rate [16]: 20%
- Cure rate [17]: 100%
- MFC [18]: > 64 µg/mL
- MIC [18]: 8 µg/mL (≈ 18.2 µM)
- MIC [19]: 20 µg/mL (≈ 45.4 µM)
- MIC [20]: 40 µg/mL (≈ 90.8 µM)
- MIC [21]: 10 µg/mL (≈ 22.7 µM)
- MIC [22]: 1.25 µg/mL (≈ 2.84 µM)
- MIC [23]: 40 µg/mL (≈ 90.8 µM)
- MFC [24]: 16 µg/mL (≈ 36.3 µM)
- MIC [24]: 4 µg/mL (≈ 9.08 µM)
- MFC [25]: 64 µg/mL (≈ 145 µM)
- MIC [25]: 0.063 µg/mL (≈ 0.143 µM)
- MFC [26]: 32 µg/mL (≈ 72.7 µM)
- MIC [26]: 1 µg/mL (≈ 2.27 µM)
- MIC [27]: 20 µg/mL (≈ 45.4 µM)
- MFC [28]: > 64 µg/mL
- MIC [28]: < 0.031 µg/mL
- Cure rate [29]: 100%
- MFC [30]: > 64 µg/mL
